ABHD4 inh = inhibitors of mouse ABHD4; hit rate 0.54% among 370,000; purified mABHD4, FP-Rh probe fluorescence polarization; inhibition, % at 8.92 µM;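 active = inhibition exceeding the mean over every tested compound plus 3 SD, cut at about 30% in these data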;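 also: 0% = plate median of compound wells and 100% = S159A mutant with DMSO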
Target sequence (Q8VD66 whole entry, looked up): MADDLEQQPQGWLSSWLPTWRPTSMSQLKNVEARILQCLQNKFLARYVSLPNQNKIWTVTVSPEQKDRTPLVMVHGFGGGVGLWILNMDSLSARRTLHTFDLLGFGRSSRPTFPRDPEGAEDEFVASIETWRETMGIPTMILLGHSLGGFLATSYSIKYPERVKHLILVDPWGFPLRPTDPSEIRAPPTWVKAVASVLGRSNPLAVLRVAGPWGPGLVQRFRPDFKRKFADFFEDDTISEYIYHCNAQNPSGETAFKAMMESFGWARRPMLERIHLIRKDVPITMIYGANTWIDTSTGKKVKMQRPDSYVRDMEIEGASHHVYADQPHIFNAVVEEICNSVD
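Test system: mouse ABHD4 enzyme, wild type. Reagent: FP-Rh fluorescent activity-based probe, added after compound pre-incubation. Timing: pre-incubation 45 min, probe exposure 60 min, at 25 °C. Technique: FP readout, ex 525 nm / em 598 nm. Benchmarks: high control S159A mutant with DMSO, low control median of compound wells.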
TCR-CD3 inh = blocks the human TCR-CD3 interaction; hit rate 0.37% among 360,000; inhibition, % at 9.4 µM; TAMRA-labeled TCR probe fluorescence, biochemical; in the data active = inhibition above about 19%;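 also: recombinant mutant TCR 2C K166C tagged with TAMRA read by polarization; 0% = receptor in buffer alone and 100% = receptor with positive control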
SIAE primary = inhibitors of human sialic acid acetylesterase SIAE; Q9HAT2; SIAE FP-Rh probe binding, fluorescence polarization; inhibition, % at 9.66 µM; hit rate 0.69% among 370,000; AID 1053197;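 active = inhibition above a cutoff: mean of compounds within the control limits plus 3 SD of those, cut at about 17% in these data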;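 also: 0% = plate median of compound wells and 100% = probe without SIAE protein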
PRMT1 FP inh = inhibitors of human PRMT1. recombinant PRMT1, activity-based probe fluorescence polarization. AID 652257. hit rate 1.3% among 370,000. inhibition, % at 2.79 µM;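 active = inhibition above about 21% made by adding two undisclosed values, limit read from the data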
HTRA1 inhibitor = HTRA1 (human) protease inhibition | recombinant HTRA1, FP-rhodamine activity-based probe, fluorescence polarization | AID 504803 | inhibition, % at 5.96 µM | hit rate 0.5% among 340,000 | Q92743; in the data active = inhibition above about 36%;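 also: 0% = enzyme with DMSO and 100% = wells lacking enzyme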
SIAE confirm = confirmation of human SIAE inhibitors; shares compounds with SIAE primary; SIAE FP-Rh activity-based probe, fluorescence polarization; inhibition, % at 9.66 µM; hit rate 13% among 2,300;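 active = mean inhibition of the replicates above the hit cutoff set in the primary screen, cut at about 17% in these data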;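 also: 0% = SIAE with DMSO and probe and 100% = probe without SIAE; inhibitors lower polarization as more probe stays unbound to SIAE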
* = called active by the depositor. An excerpt weighted towards active compounds, which were near 2.6% of everything screened.

For Cc1ccc(OCC(=O)Nc2cccc3nsnc23)c(C)c1 the results were ABHD4 inh 1, TCR-CD3 inh -2, SIAE primary 33*, PRMT1 FP inh 0, HTRA1 inhibitor 1 and SIAE confirm 1.
For O=C(O)CSCC(=O)N1CCN(S(=O)(=O)c2ccccc2)CC1 the results were ABHD4 inh 3, TCR-CD3 inh -4, SIAE primary 21*, PRMT1 FP inh -3, HTRA1 inhibitor 6 and SIAE confirm -1.
Cc1ccc(S(=O)(=O)NC(=O)C2(C)CCN2C(=O)Cc2cc(F)ccc2F)nc1 (stereo unspecified) was read as ABHD4 inh 5, TCR-CD3 inh -3, SIAE primary 1 and PRMT1 FP inh 1.
For O=C(CN1C(=O)NC2(CCCCC2)C1=O)N1CCN(S(=O)(=O)c2cccc([N+](=O)[O-])c2)CC1 the results were ABHD4 inh 4, TCR-CD3 inh 3, SIAE primary 18*, PRMT1 FP inh 1, HTRA1 inhibitor 3 and SIAE confirm 2.
`COc1ccc2ccccc2c1/C=N/NC(=S)Nc1cc(S(=O)(=O)N2CCOCC2)ccc1N1CCOCC1` gave ABHD4 inh 6, TCR-CD3 inh 4, SIAE primary 1, PRMT1 FP inh -2 and HTRA1 inhibitor -21.
CC(C)N(Cc1nc2ccccc2c(=O)[nH]1)C(=O)c1ccc(NC(=O)CSc2nnnn2C)cc1 was read as ABHD4 inh 0, TCR-CD3 inh -2, SIAE primary 18*, PRMT1 FP inh -1, HTRA1 inhibitor -4 and SIAE confirm -4.
Oc1ccc(N=Nc2nc(-c3ccccc3)c(-c3ccccc3)[nH]2)cc1 was read as ABHD4 inh -22, TCR-CD3 inh 2, SIAE primary 37*, PRMT1 FP inh -2, HTRA1 inhibitor -3 and SIAE confirm -1.
Cc1cccc(NS(=O)(=O)c2ccc3c(c2)NC(=O)CO3)c1C was read as ABHD4 inh -3, TCR-CD3 inh 7, SIAE primary -1, PRMT1 FP inh 1 and HTRA1 inhibitor -2.
For C/C(=N\NC(=S)Nc1cccc(C)c1)c1cc2ccccc2o1 the results were ABHD4 inh 3, TCR-CD3 inh 1, SIAE primary 19*, PRMT1 FP inh -2, HTRA1 inhibitor -8 and SIAE confirm 6.
`CCN(CC(=O)NCc1ccc(Cl)cc1)C(=O)CNS(=O)(=O)c1ccc(NC(C)=O)cc1` gave ABHD4 inh -6, TCR-CD3 inh -4, SIAE primary -12, PRMT1 FP inh 9 and HTRA1 inhibitor 2.
CC(C)C[C@H]1CNC(=S)N1C[C@H]1CCCN1C[C@H](Cc1ccc(O)cc1)N1C[C@H](CC(C)C)N(CCc2ccccc2)C1=S was read as ABHD4 inh -8, TCR-CD3 inh 2, SIAE primary -16 and PRMT1 FP inh -2.
Screening C=CCNc1nc(NCc2ccc(NC(C)=O)cc2)c2sc(-c3ccccc3)cc2n1 returned ABHD4 inh 25, TCR-CD3 inh 0, SIAE primary 39*, PRMT1 FP inh -3 and SIAE confirm 37*.
O=C1CCC(c2ccccc2)c2ccccc21 (stereo unspecified) was read as ABHD4 inh 4, TCR-CD3 inh 10, SIAE primary 6 and PRMT1 FP inh -2.
For Cc1ccc(O)c(Nc2c3ccccc3nc3ccccc23)c1 the results were ABHD4 inh 22, TCR-CD3 inh 3, SIAE primary 37*, PRMT1 FP inh 4, HTRA1 inhibitor 20 and SIAE confirm -7.
For CC(C)/C=N/Nc1nc(-c2ccc(Br)cc2)cs1 the results were ABHD4 inh 13, TCR-CD3 inh 8, SIAE primary 18*, PRMT1 FP inh 1, HTRA1 inhibitor -4 and SIAE confirm 2.
For CCN(CC)c1nc2c(c(=O)[nH]c(=O)n2C)n1Cc1ccccc1 the results were ABHD4 inh 0, TCR-CD3 inh 8, SIAE primary 0, PRMT1 FP inh -3 and HTRA1 inhibitor 3.
`O=C(COC(=O)c1cccnc1)c1ccc(Cl)cc1` gave ABHD4 inh 2, TCR-CD3 inh -4, SIAE primary 18*, PRMT1 FP inh -1, HTRA1 inhibitor -7 and SIAE confirm -4.
`O=C(NNC(=S)Nc1ccc(Cl)cc1Cl)c1cccnc1` gave ABHD4 inh 10, TCR-CD3 inh -3, SIAE primary 20*, PRMT1 FP inh -2, HTRA1 inhibitor -3 and SIAE confirm 2.
For CCN1CCCC1CNC(=O)C(=O)NC(C)c1ccccc1 (stereo unspecified) the results were ABHD4 inh 6, TCR-CD3 inh 5, SIAE primary 19*, PRMT1 FP inh -4, HTRA1 inhibitor 8 and SIAE confirm -2.
`COc1ccc2[nH]c(C)c(CCNC(=S)Nc3cccc(C)c3C)c2c1` gave ABHD4 inh 1, TCR-CD3 inh 1, SIAE primary 18*, PRMT1 FP inh 3, HTRA1 inhibitor -2 and SIAE confirm 0.
For C[C@H]1CN([C@@H](C)CO)S(=O)(=O)c2ccc(Br)cc2O[C@H]1CN(C)C(=O)c1cccc(F)c1 the results were ABHD4 inh -7, TCR-CD3 inh 4, SIAE primary 4, PRMT1 FP inh 2 and HTRA1 inhibitor 6.
`COc1ccc(/C=C/C(=O)c2ccc(OC)cc2OC)c(OC)c1` gave ABHD4 inh 0, TCR-CD3 inh -2, SIAE primary -3, PRMT1 FP inh 3 and HTRA1 inhibitor -26.
For Cc1cc(C(=O)N2CCC2(C)C(=O)NS(=O)(=O)c2cccc(Cl)c2)nn1C (stereo unspecified) the results were ABHD4 inh -1, TCR-CD3 inh -2, SIAE primary 0 and PRMT1 FP inh -2.
Oc1ccc(N=Nc2ccc(Br)cc2)c(O)c1 was read as ABHD4 inh -1, TCR-CD3 inh 4, SIAE primary -3, PRMT1 FP inh -2 and HTRA1 inhibitor 11.
For COC(=O)[C@]12C[C@H](CC(=O)NCc3cccc4ccccc34)C(=O)N(Cc3ccc4c(c3)OCO4)C1=C[C@H](C(C)(C)C)O[C@@H]2C the results were ABHD4 inh -12, TCR-CD3 inh -7, SIAE primary -8 and PRMT1 FP inh -1.
`COc1cccc(C=NN2CCCCCC2)c1OC` gave ABHD4 inh 8, TCR-CD3 inh 1, SIAE primary 21*, PRMT1 FP inh 0, HTRA1 inhibitor 8 and SIAE confirm 2.
Screening O=C(NCC(c1ccco1)N1CCc2ccccc21)c1ccc([N+](=O)[O-])cc1 (stereo unspecified) returned ABHD4 inh 9, TCR-CD3 inh 5, SIAE primary 8, PRMT1 FP inh -1 and HTRA1 inhibitor 3.
